According to ChEMBL document CHEMBL1154604, “Novel hybrids from lamellarin D and combretastatin A 4 as cytotoxic agents” (Eur J Med Chem, 2010):

Columns and labels:
Assay type in all cases: functional, cell-based
K562 = test: Antiproliferative activity against human K562 cells after 48 hrs by MTT assay; conditions: K562, 48 h
In short: (§1)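 Exponentially growing cells seeded in 96-well plates, left 24 h, then exposed to compounds at given concentrations for 48 h. MTT at 2.5 mg ml^-1 added for 4 h; formazan dissolved in 10% SDS in 0.1 N HCl, absorbance at 570 nm. Viability compared with blank; IC50 (50% inhibition of viability) calculated by Bliss method.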

A549 = test: Antiproliferative activity against human A549 cells after 48 hrs by MTT assay; conditions: A549, 48 h; in short: as §1
SMMC-7721 = test: Antiproliferative activity against human SMMC7721 cells after 48 hrs by MTT assay; conditions: SMMC-7721, 48 h; in short: as §1
SGC-7901 = test: Antiproliferative activity against human SGC7901 cells after 48 hrs by MTT assay; conditions: SGC-7901, 48 h; in short: as §1
HCT-116 = test: Antiproliferative activity against human HCT116 cells after 48 hrs by MTT assay; conditions: HCT-116, 48 h; in short: as §1

| SMILES | IC50 (K562) [µM] | IC50 (A549) [µM] | IC50 (SMMC-7721) [µM] | IC50 (SGC-7901) [µM] | IC50 (HCT-116) [µM] |
| --- | --- | --- | --- | --- | --- |
| COc1cc2c(cc1OC)-c1c(-c3cc(OC)c(OC)c(OC)c3)c(-c3ccc(O)c(O)c3)cn1CC2 | 14.1 | 99.4 | 43.9 | > 99.4 | 5.8 |
| COc1cc2c(cc1OC(C)C)CCn1cc(-c3ccc(Cl)cc3)c(-c3cc(OC)c(OC)c(OC)c3)c1-2 | > 93.6 | > 93.6 | > 93.6 | > 93.6 | > 93.6 |
| COc1ccc(-c2c(-c3ccc(O)cc3)cn3c2-c2cc(OC)c(OC)cc2CC3)cc1 | 3.1 | > 117 | > 117 | > 117 | 34.5 |
| COc1cc2c(cc1OC(C)C)CCn1cc(-c3ccc(Br)cc3)c(-c3cc(OC)c(OC)c(OC)c3)c1-2 | > 86.4 | > 86.4 | > 86.4 | 15.4 | > 86.4 |
| COc1cc2c(cc1OC)-c1c(-c3cc(OC)c(OC)c(OC)c3)c(-c3ccc(O)cc3)cn1CC2 | 5.3 | 23.3 | 15 | 22.7 | 13.8 |
| COc1cc2c(cc1OC)-c1c(-c3cc(OC)c(OC)c(OC)c3)c(-c3ccc(OC)c(OC(C)C)c3)cn1CC2 | > 89.3 | > 89.3 | > 89.3 | > 89.3 | > 89.3 |
| COc1ccc(-c2c(-c3cc(F)ccc3OC)cn3c2-c2cc(OC)c(OC)cc2CC3)cc1 | > 109 | > 109 | > 109 | > 109 | > 109 |
| COc1ccc(-c2c(-c3ccc(O)c(O)c3)cn3c2-c2cc(OC)c(OC)cc2CC3)cc1OC | > 106 | > 106 | > 106 | > 106 | > 106 |
| COc1cc2c(cc1OC(C)C)CCn1cc(-c3ccc(O)c(O)c3)c(-c3cc(OC)c(OC)c(OC)c3)c1-2 | 4 | > 94.1 | > 94.1 | > 94.1 | 1.4 |
| COc1cc2c(cc1OC)-c1c(-c3cc(OC)c(OC)c(OC)c3)c(-c3ccc(Cl)cc3)cn1CC2 | > 98.8 | > 98.8 | > 98.8 | > 98.8 | > 98.8 |
| COc1cc(-c2c(-c3ccc(O)c(O)c3)cn3c2-c2cc(OC)c(OC(C)C)cc2CC3)ccc1OC(C)C | 2.7 | 6.7 | 10.9 | 11.4 | 0.7 |
| COc1ccc(-c2c(-c3ccc(OC)c(O)c3)cn3c2-c2cc(OC)c(OC)cc2CC3)cc1 | > 109 | > 109 | > 109 | > 109 | > 109 |
| COc1ccc(-c2cn3c(c2-c2cc(OC)c(OC)c(OC)c2)-c2cc(OC)c(OC)cc2CC3)cc1O | 22 | > 96.4 | > 96.4 | > 96.4 | 3.2 |
| COc1ccc(-c2cn3c(c2-c2cc(OC)c(OC)c(OC)c2)-c2cc(OC)c(OC(C)C)cc2CC3)cc1O | 19.6 | > 91.5 | > 91.5 | > 91.5 | > 91.5 |
| COc1cc2c(cc1OC(C)C)CCn1cc(-c3ccc(O)cc3)c(-c3cc(OC)c(OC)c(OC)c3)c1-2 | > 96.8 | > 96.8 | 46.7 | > 96.8 | > 96.8 |
| COc1cc2c(cc1OC)-c1c(-c3cc(OC)c(OC)c(OC)c3)c(-c3ccc(Br)cc3)cn1CC2 | 8.8 | > 90.8 | 17.5 | 1.2 | > 90.8 |
| COc1ccc(-c2c(-c3cc(F)ccc3OC(C)C)cn3c2-c2cc(OC)c(OC)cc2CC3)cc1 | > 103 | > 103 | > 103 | > 103 | > 103 |
| COc1cc(-c2c(-c3cc(OC)c(OC(C)C)cc3OS(C)(=O)=O)cn3c2-c2cc(OC)c(OC(C)C)cc2CC3)ccc1OC(C)C | 59.8 | > 73.5 | > 73.5 | > 73.5 | 21 |
| COc1ccc(-c2c(-c3cc(OC)c(OC)cc3OS(C)(=O)=O)cn3c2-c2cc(OC)c(OC)cc2CC3)cc1OC | > 83.9 | > 83.9 | > 83.9 | > 83.9 | > 83.9 |
| COc1cc(OS(C)(=O)=O)c(-c2cn3c(c2-c2ccc(OC(C)C)c(OC)c2)-c2cc(OC)c(OC(C)C)cc2CC3)cc1OC | > 76.7 | > 76.7 | > 76.7 | > 76.7 | > 76.7 |
| COc1ccc(-c2cn3c(c2-c2cc(OC)c(OC)c(OC)c2)-c2cc(OC)c(OC(C)C)cc2CC3)cc1OC(C)C | 83.3 | > 85.1 | > 85.1 | > 85.1 | > 85.1 |
| COc1cc(-c2c(-c3cc(F)ccc3OC)cn3c2-c2cc(OC)c(OC(C)C)cc2CC3)ccc1OC(C)C | > 91.6 | > 91.6 | > 91.6 | > 91.6 | > 91.6 |
| COc1cc2c(cc1OC)-c1c(-c3cc(OC)c(OC)c(OC)c3)c(-c3cc(F)ccc3OC)cn1CC2 | 37.1 | > 96.2 | > 96.2 | > 96.2 | > 96.2 |
| CC(=O)O[C@H]1C(=O)[C@@]2(C)[C@H]([C@H](OC(=O)c3ccccc3)[C@]3(O)C[C@H](OC(=O)[C@H](O)[C@@H](NC(=O)c4ccccc4)c4ccccc4)C(C)=C1C3(C)C)[C@]1(OC(C)=O)CO[C@@H]1C[C@@H]2O [PACLITAXEL] |  |  |  | 3.34 |  |
